Data on three compounds can be found in paper PMC5955861 (Oncogene, 2018).

Molecules are shown by their SMILES. Read-outs that look alike come from different tables or passages of the source.

In one test the test system is MV-4-11B. In words: alamarBlue cell proliferation assay. It counts as cell-based, human. Conditions: MV-4-11B cells. In a few lines: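 Cell lines from ATCC or DSMZ were cultured per supplier's instructions and STR-authenticated. MV-4-11B is a clone of MV-4-11 carrying heterozygous TP53 c.742C>T (p.R248W). Cells were exposed to test compound in 96-well format, and viability was read after incubation with alamarBlue.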
On the technique in general: Alamar Blue is a resazurin reagent that responds to reducing activity.

Test [1] has as its system p-Ser2 POL-II in MV-4-11B cells. In words: p-Ser2 POL-II custom MSD assay. The class given is cell-based. Conditions: 5 µM LDC000067, 2 h. The essentials:
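MV-4-11B cells were treated for 2 h with single agents or their combination. Phospho-Ser2 RNA Pol II was quantified with a custom Meso Scale Discovery multi-array assay.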

A further test concerns THP-1 AML cells. In words: disseminated AML xenograft efficacy study. It counts as in vivo, CIEA-NOG mice. To be noted: decitabine twice per week, 0.5 mg/kg i.p.

As a reminder, the EC50 is the concentration at which the effect is half-maximal. Regarding `COc1ccccc1-c1cc(Nc2cccc(CS(N)(=O)=O)c2)ncn1` [LDC000067, reference compound], the EC50 with MV-4-11B was 5000 nM. Besides, the “p-Ser2 POL-II levels” value in test [1] is ~ 64 % of control.
`Cc1sc2c(c1C)C(c1ccc(Cl)cc1)=N[C@@H](CC(=O)OC(C)(C)C)c1nnc(C)n1-2` [JQ1, reference compound]: the 50% effective concentration (EC50) in the test on MV-4-11B (read-out: anti-proliferative EC50, biologically equivalent concentrations) was determined as 200 nM.
Turning to `Nc1ncn([C@H]2C[C@H](O)[C@@H](CO)O2)c(=O)n1` [decitabine, reference compound], the survival prolongation with THP-1 AML cells was determined as 26 days.
